Many of the other results were omitted from the sample, so hits are more common in it than they were.
bCat KO growth = primary screen for growth suppressors in beta-catenin knockout HCT116 cells (colon tumor, human) | HCT116 beta-catenin knockout viability, CellTiter-Glo, 60 h; active compounds read low | viability, % at 10 µM | 1.5% of 140,000 active;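 active = viability at or under a set limit, the compound median less 4 SD, cut at about 6% in these data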;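 also: 0% = Hyamine 1622 control at 20 µM and 100% = untreated cell control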
PTEN del growth = growth suppression of PTEN-null HCT116, primary screen, cell-based, CellTiter-Glo. HCT116 PTEN-null viability, 60 h; active compounds read low. viability, % at 10 µM. 1.2% of 140,000 active. AID 827, 2007;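 active = viability at or below a set limit, 4 SD under the median of all tested compounds, cut at about 3.7% in these data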;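 also: PTEN knockout HCT116 line with beta catenin targeted HCT116 as companion control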
HUVEC inhibit = inhibitors of HUVEC proliferation, primary screen, cell-based, 384-well | CellTiter-Glo luminescence, 72 h; active compounds read low | viability, % at 10 µM (by protocol) | AID 648, 2007 | 1.1% of 86,000 active;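 active = viability at or below 30%; inactive = viability above 30%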;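 also: 100% = median luminescence of DMSO-only cell control wells on each plate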
H69AR growth 86K = proliferation blockers of H69AR lung cancer cells, primary screen, cell-based, human, 86K library. AID 598, 2007. H69AR lung tumor viability, ATP luminescence, 72 h; active compounds read low. 6% of 85,000 active. viability, % at 10 µM;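 active = viability at or below 40%; inactive = viability above 40%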;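 also: multidrug resistant small cell line overexpressing MRP-1 efflux transporter; 100% = mean luminescence of untreated control wells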
Lung fibro prol = antiproliferative effect on LL 47 fibroblasts – human, LL 47 cells, CellTiter-Glo luminescence, primary screen. LL 47 human lung fibroblast viability, ATP luminescence; active compounds read low. viability, % at 10 µM. 1.1% of 85,000 active. AID 719, 2007;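 active = viability at or below 50% in the single dose screen; inactive = viability above 50%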;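 also: compound exposure lasted 72 h before the ATP readout; 100% = median luminescence of untreated cell-only wells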
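Material: human lung fibroblast line LL 47, low passage; Evaluation: viability percentage against median untreated-cell control; Buffer or medium: 15% FBS in IMEM; Incubation: 72 h compound exposure at 37 °C after overnight plating; Dosing: 0.1% DMSO in all compound wells; Measured by: CellTiter-Glo luminescence.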
* = called active by the depositor; · = no result given.

SMILES | bCat KO growth | PTEN del growth | HUVEC inhibit | H69AR growth 86K | Lung fibro prol
CCN(CC)C(=O)CNC(=S)N(CCCN1CCOCC1)Cc1cccs1 | 86 | 94 | · | · | ·
O=C(O)c1ccccc1SC1CC(=O)N(C2CCCCC2)C1=O (stereo not drawn) | 82 | 82 | 95 | 36* | 98
COc1cccc(C(=O)c2sc(NC(C)C)nc2N)c1 | 4.9* | 4 | 52 | 46 | 43*
O=C(CO/N=C/c1cccc([N+](=O)[O-])c1)Nc1ccc2ccccc2c1 | 96 | 104 | 89 | 68 | 108
COc1cc(NS(=O)(=O)c2ccc3c(c2)oc(=O)n3C)cc(OC)c1OC | 31 | 28 | 71 | 27* | 92
CCCc1nnc(NC(=O)CCC(=O)N2CCN(C3c4ccccc4-c4ccccc43)CC2)s1 | 84 | 89 | · | · | ·
C/C(=N\NC(=O)c1ccccc1O)C1C(=O)c2ccccc2C1=O | 4.0* | 5 | · | · | ·
O=C(CC1(O)C(=O)N(Cc2cccc3ccccc23)c2ccccc21)c1cccnc1 (stereo not drawn) | 12 | 14 | 40 | 20* | 53
CCCN(CCC)C1=CC(=[N+]2CCCC2)CC(C)(C)C1 | 12 | 11 | · | · | ·
CCn1c(SCc2ccc(C#N)cc2)nnc1-c1ccc(S(=O)(=O)N2CCCCC2)cc1 | 75 | 66 | 75 | 34* | 87
CC1=NNC(=O)/C1=C\c1cn(-c2ccccc2)nc1-c1cccs1 | 1.6* | 1.5* | · | · | ·
Nc1c(C(=O)Nc2ccc(S(=O)(=O)N3CCCC3)cc2)sc2nc3cc4c(cc3cc12)CCC4 | 5.8* | 1.5* | · | · | ·
c1ccc(C2=Nn3c(nnc3-c3cc(-c4ccccc4)n[nH]3)SC2)cc1 | 77 | 79 | 90 | 40* | 63
O=C(Nc1ccc(N2CCOCC2)cc1)c1cccc(S(=O)(=O)N2CCC(Cc3ccccc3)CC2)c1 | 69 | 68 | 97 | 81 | 88
CC(C)NC(=O)c1ccc2c(c1)S(=O)(=O)c1ccccc1C2=O | 104 | 102 | 105 | 83 | 107
COc1ccc(/C=C2\C(=O)N(c3c(Cl)cc(Cl)cc3Cl)N=C2NC(=O)c2cccc([N+](=O)[O-])c2)cc1 | 87 | 99 | · | · | ·
COc1cc(NC(=O)c2ccc(C)cc2)c(OC)cc1NC(=O)CN1CCCCC1 | 80 | 85 | 86 | 61 | 96
O=c1[nH]c(=O)n(Cc2ccco2)c2c1C(C(F)(F)F)(C(F)(F)F)N=C(CCC1CCCCC1)N2 | 44 | 49 | 83 | 9.5* | 76
Cc1ccc(CN=Cc2[nH]c3ccc(Br)c(Cl)c3c2O)cc1 | 81 | 78 | 64 | 33* | 103
CCCCn1cnc2cc(NCc3ccncc3)ccc21 | 96 | 95 | 106 | 100 | 91
CCOC(=O)c1cc(C#N)c(SCC(=O)c2cc(C#N)c(SC)nc2C)nc1C | · | · | 63 | 12* | ·
CC(Oc1ccc(Cl)cc1Cl)c1nc(-c2ccc(NC(=O)c3ccncc3)cc2)no1 (stereo not drawn) | 12 | 15 | 50 | 25* | 82
Cc1ccc2nc3c(cc(C#N)c(=N)n3CCCN3CCOCC3)c(=O)n2c1 | · | · | 91 | 88 | 92
CCOc1cc(CNCCCN2CCOCC2)cc(Br)c1OCC(=O)Nc1cccc(C(F)(F)F)c1 | 1.9* | 1.5* | · | · | ·
CC(=O)Oc1ccc2c(C)cc(=O)oc2c1 | 95 | 99 | 104 | 96 | 110
SMILES | bCat KO growth | PTEN del growth | HUVEC inhibit | H69AR growth 86K | Lung fibro prol
S=C(NC1CCCCC1)N1CCN(c2ccccn2)CC1 | 98 | 87 | · | · | ·
O=C(Nc1ncnc2sc3c(c12)CCC3)c1ccco1 | 100 | 97 | 92 | 89 | 88
CC(C)(C)C(=O)NCCCc1nc2ccccc2n1CCCOc1ccc(Cl)cc1 | 7 | 10 | · | · | ·
CCOC(=O)c1[nH]c(C)c(C(=O)Nc2cccc(Cl)c2C)c1C | 30 | 24 | 46 | 15* | 81
Cc1cc(/C=C2\NC(=O)N(Cc3ccc(Cl)cc3)C2=O)c(C)n1C | 92 | 95 | · | · | ·
CC(C)(C)/C(O)=C/c1nc2ccccc2[nH]c1=O | 94 | 100 | · | · | ·
O=C(c1ccc(Cn2cc(Br)cn2)cc1)N1CCN(c2ccccc2)CC1 | 57 | 43 | 55 | 8.8* | 90
CCN1C(=O)C(O)(CC(=O)c2ccc3c(c2)OCCO3)c2ccccc21 (stereo not drawn) | 104 | 93 | 100 | 103 | 97
CCOc1ccc(CCNC(=O)C2CCN(c3nnc(-n4cccc4)s3)CC2)cc1 | 98 | 92 | 110 | 91 | 108
COc1ccccc1C(=O)/C=C/c1ccc(N2CCCCC2)c([N+](=O)[O-])c1 | 1.5* | 1.4* | · | · | ·
O=C(NC1CCCCCC1)C1CCN(S(=O)(=O)c2ccc(F)cc2)CC1 | 78 | 83 | 106 | 32* | 91
COC(=O)c1nc(NC(C)=O)n[nH]1 | 99 | 99 | 103 | 93 | 105
COc1cccc(C2C3=C(CCCC3=O)Nc3nc4ccccc4n32)c1OC (stereo not drawn) | · | · | 85 | 78 | 101
Cc1cc2c3c(c1)C(C)(c1ccccc1)CC(C)(C)N3C(=O)C21C(C#N)=C(N)OC2=C1C(=O)CC(C)(C)C2 (stereo not drawn) | 35 | 21 | 69 | 19* | 79
CC(=O)NNC(=O)C(O)(c1ccccc1)c1ccccc1 | 109 | 96 | · | · | ·
CC(C)C1N=C(c2ccc3c(c2)OCO3)CC(c2ccccc2O)N1 (stereo not drawn) | 5.8* | 8 | 59 | 2.1* | 56
O=C(N/N=C\c1ccc(CNS(=O)(=O)c2ccccc2)o1)C(=O)Nc1ccc(F)cc1 | 81 | 86 | · | · | ·
COc1c(OC(C)=O)ccc(/C=C/c2ccc3cccc(OC)c3n2)c1[N+](=O)[O-] | 58 | 64 | · | · | ·
O=C(CSc1n[nH]c(-c2ccccc2)n1)c1ccc(O)c(O)c1 | 38 | 35 | 62 | 27* | 94
O=C(NCc1cccnc1)/C(=C/c1ccc(-c2cccc(Cl)c2)o1)S(=O)(=O)c1ccccc1 | 1.8* | 1.6* | · | · | ·
O=C(NCCCN1CCCC1=O)c1ccc(Cl)c(NS(=O)(=O)c2ccc(F)cc2)c1 | 88 | 96 | 91 | 93 | 100
CCOC(=O)C(C(=O)OCC)c1cc(Br)c2noc3c2c1C(=O)c1ccccc1-3 | 1.3* | 1.1* | · | · | ·
CCC(=O)N(Cc1c(C)nn(-c2ccccc2)c1Cl)c1ccc(Cl)cc1 | 63 | 59 | · | · | ·
O=C(/C=C/c1ccccc1)c1ccccc1 | 2.1* | 2.0* | 78 | 1.5* | 86
CC(NCc1ccc(-c2ccccc2)cc1)C(O)c1ccccc1 (stereo not drawn) | 2.8* | 6 | · | · | ·
COc1cccc(C(=O)Nc2ccc(-c3nc4ccccc4o3)c(O)c2)c1 | 55 | 30 | 74 | 9.5* | 79
S=C(Nc1ccccc1)Nc1nc2ccccc2n1CCOc1ccccc1 | 1.6* | 1.2* | · | · | ·
Cc1ccc(C(=O)c2cc(C)sc2NC(=O)CN2CCN(C(=O)c3ccco3)CC2)cc1 | 68 | 71 | 70 | 28* | 86
O=C(Cc1cccs1)NCCSc1c(-c2ccc(Cl)cc2)[nH]c2ccccc12 | 4.7* | 12 | · | · | ·

Bioassay records deposited in PubChem BioAssay by SRMLSC.
